Tested on: U2OS
Test: Multiplex assay against U2OS
Format: toxicity, cell-based
Conditions: human
Summary of the method: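 Imaging took place on a CQ1 microscope at 37°C and 5% CO2 once compound had been added to live cells stained at seeding with Hoechst33342, BioTracker Green Microtubule Cytoskeleton Dye, MitoTracker Red and Annexin V Alexa Fluor 680. CellPathfinder machine-learning gating classed cells as Hoechst high-intensity objects or normal cells, classed normal cells as having healthy, pyknosed or fragmented nuclei, and classed pyknosed cells as mitotic or apoptotic. Tubulin, mitochondrial-mass and membrane-permeability phenotypes are per cents of the healthy-nucleus cells.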

[1] = 12 h, 1 µM, compound concentration 1 uM, replicate 1
[2] = 12 h, 1 µM, compound concentration 1 uM, replicate 2
[3] = 12 h, 10 µM, compound concentration 10 uM, replicate 1
[4] = 12 h, 10 µM, compound concentration 10 uM, replicate 2
[5] = 24 h, 1 µM, compound concentration 1 uM, replicate 1
[6] = 24 h, 1 µM, compound concentration 1 uM, replicate 2
[7] = 24 h, 10 µM, compound concentration 10 uM, replicate 1
[8] = 24 h, 10 µM, compound concentration 10 uM, replicate 2
[9] = 48 h, 1 µM, compound concentration 1 uM, replicate 1
[10] = 48 h, 1 µM, compound concentration 1 uM, replicate 2
[11] = 48 h, 10 µM, compound concentration 10 uM, replicate 1
[12] = 48 h, 10 µM, compound concentration 10 uM, replicate 2

## Cc1nn(C)c2nc(NNC(=O)Nc3cc(Cl)nc(Cl)c3)cc(C(C)C)c12
[1]
  Population Apoptotic (%): 76%
  Population Fragmented Nuclei (%): 23%
  Population Healthy Nuclei (%): 66%
  Population Hoechst High Intensity Objects (%): 1%
  Population Membrane Permeable-Phenotype (%): 5%
  Population Mitochondria Different-Phenotype (%): 3%
  Population Mitotic Cells (%): 24%
  Population Normal (%): 98%
  Population Pyknosed Nuclei (%): 9%
  Population Tubulin-Different-Phenotype (%): 2%
  Total Cell Count: 268
[2]
  Population Apoptotic (%): 72%
  Population Fragmented Nuclei (%): 14%
  Population Healthy Nuclei (%): 76%
  Population Hoechst High Intensity Objects (%): 2%
  Population Membrane Permeable-Phenotype (%): 10%
  Population Mitochondria Different-Phenotype (%): 7%
  Population Mitotic Cells (%): 27%
  Population Normal (%): 97%
  Population Pyknosed Nuclei (%): 8%
  Population Tubulin-Different-Phenotype (%): 7%
  Total Cell Count: 131
[3]
  Population Apoptotic (%): 77%
  Population Fragmented Nuclei (%): 21%
  Population Healthy Nuclei (%): 56%
  Population Hoechst High Intensity Objects (%): 7%
  Population Membrane Permeable-Phenotype (%): 75%
  Population Mitochondria Different-Phenotype (%): 46%
  Population Mitotic Cells (%): 22%
  Population Normal (%): 92%
  Population Pyknosed Nuclei (%): 21%
  Population Tubulin-Different-Phenotype (%): 80%
  Total Cell Count: 222
[4]
  Population Apoptotic (%): 47%
  Population Fragmented Nuclei (%): 15%
  Population Healthy Nuclei (%): 63%
  Population Hoechst High Intensity Objects (%): 4%
  Population Membrane Permeable-Phenotype (%): 57%
  Population Mitochondria Different-Phenotype (%): 63%
  Population Mitotic Cells (%): 52%
  Population Normal (%): 95%
  Population Tubulin-Different-Phenotype (%): 77%
  Total Cell Count: 104
[5]
  Population Apoptotic (%): 80%
  Population Fragmented Nuclei (%): 20%
  Population Healthy Nuclei (%): 71%
  Population Hoechst High Intensity Objects (%): 0%
  Population Membrane Permeable-Phenotype (%): 4%
  Population Mitochondria Different-Phenotype (%): 2%
  Population Mitotic Cells (%): 19%
  Population Normal (%): 99%
  Population Pyknosed Nuclei (%): 8%
  Population Tubulin-Different-Phenotype (%): 1%
  Total Cell Count: 328
[6]
  Population Apoptotic (%): 93%
  Population Fragmented Nuclei (%): 17%
  Population Healthy Nuclei (%): 73%
  Population Hoechst High Intensity Objects (%): 2%
  Population Membrane Permeable-Phenotype (%): 9%
  Population Mitochondria Different-Phenotype (%): 4%
  Population Mitotic Cells (%): 6%
  Population Normal (%): 97%
  Population Pyknosed Nuclei (%): 9%
  Population Tubulin-Different-Phenotype (%): 4%
  Total Cell Count: 168
[7]
  Population Apoptotic (%): 78%
  Population Fragmented Nuclei (%): 19%
  Population Healthy Nuclei (%): 49%
  Population Hoechst High Intensity Objects (%): 5%
  Population Membrane Permeable-Phenotype (%): 69%
  Population Mitochondria Different-Phenotype (%): 58%
  Population Mitotic Cells (%): 21%
  Population Normal (%): 94%
  Population Pyknosed Nuclei (%): 31%
  Population Tubulin-Different-Phenotype (%): 77%
  Total Cell Count: 218
[8]
  Population Apoptotic (%): 69%
  Population Fragmented Nuclei (%): 16%
  Population Healthy Nuclei (%): 61%
  Population Hoechst High Intensity Objects (%): 2%
  Population Membrane Permeable-Phenotype (%): 42%
  Population Mitochondria Different-Phenotype (%): 51%
  Population Mitotic Cells (%): 30%
  Population Normal (%): 97%
  Population Pyknosed Nuclei (%): 21%
  Population Tubulin-Different-Phenotype (%): 57%
  Total Cell Count: 110
[9]
  Population Apoptotic (%): 88%
  Population Fragmented Nuclei (%): 17%
  Population Healthy Nuclei (%): 75%
  Population Hoechst High Intensity Objects (%): 2%
  Population Membrane Permeable-Phenotype (%): 4%
  Population Mitochondria Different-Phenotype (%): 3%
  Population Mitotic Cells (%): 11%
  Population Normal (%): 97%
  Population Pyknosed Nuclei (%): 7%
  Population Tubulin-Different-Phenotype (%): 2%
  Total Cell Count: 504
[10]
  Population Apoptotic (%): 86%
  Population Fragmented Nuclei (%): 21%
  Population Healthy Nuclei (%): 65%
  Population Hoechst High Intensity Objects (%): 1%
  Population Membrane Permeable-Phenotype (%): 8%
  Population Mitochondria Different-Phenotype (%): 4%
  Population Mitotic Cells (%): 13%
  Population Normal (%): 98%
  Population Pyknosed Nuclei (%): 12%
  Population Tubulin-Different-Phenotype (%): 5%
  Total Cell Count: 247
[11]
  Population Apoptotic (%): 83%
  Population Fragmented Nuclei (%): 24%
  Population Healthy Nuclei (%): 43%
  Population Hoechst High Intensity Objects (%): 9%
  Population Membrane Permeable-Phenotype (%): 51%
  Population Mitochondria Different-Phenotype (%): 46%
  Population Mitotic Cells (%): 16%
  Population Normal (%): 90%
  Population Pyknosed Nuclei (%): 32%
  Population Tubulin-Different-Phenotype (%): 49%
  Total Cell Count: 244
[12]
  Population Apoptotic (%): 80%
  Population Healthy Nuclei (%): 48%
  Population Hoechst High Intensity Objects (%): 6%
  Population Mitochondria Different-Phenotype (%): 63%
  Population Mitotic Cells (%): 20%
  Population Normal (%): 93%
  Population Pyknosed Nuclei (%): 27%
  Population Tubulin-Different-Phenotype (%): 57%
  Total Cell Count: 115

— ChEMBL document CHEMBL5058577, “EUbOPEN Chemogenomics Library 2 (Multiplex)” (2022)
